# Data reported in ChEMBL document CHEMBL1126902, “Synthesis, chemical reactivity, and antitumor evaluation of congeners of carmethizole hydrochloride, an experimental "acylated vinylogous carbinolamine" tumor inhibitor” (J Med Chem, 1993).
# Assays:
# [1] = Percent increase in life span of dying mice tested in vivo at 49.5 mg/kg against ip implanted LOX amelanotic melanoma in mice (60-day survivors); format: functional; settings: Mus musculus, 1440 h, route intraperitoneal
# Outline: (§1)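 Female CD2F1 mice implanted ip with ascitic fluid carrying ca. 1.7×10^6 LOX amelanotic melanoma cells. Drug given ip on days 1, 5 and 9, starting 24 h after implant, dosed by exact body weight; solutions or suspensions made fresh daily. %ILS is from the median day of death of dying mice versus controls, excluding 60-day survivors.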
# [2] = Percent increase in life span of dying mice tested in vivo at 99 mg/kg against ip implanted LOX amelanotic melanoma in mice (60-day survivors); format: functional; settings: Mus musculus, 1440 h, route intraperitoneal
# Outline: (§2)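 Nude CD2F1 female mice were implanted ip with ascitic fluid containing ca. 1.7×10^6 LOX amelanotic melanoma cells. Drug was given ip on days 1, 5 and 9, starting 24 h after implantation, and dosed by exact body weight. Solutions or suspensions were made fresh daily in saline plus Tween 80. %ILS was calculated from the median day of death of dying mice versus controls, excluding 60-day survivors.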
# [3] = Change in tumor cell population in ip implanted LOX amelanotic melanoma in mice after administration of compound at 49.5 mg/kg; format: functional, Mus musculus; settings: route intraperitoneal
# Outline: (§3)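 Female CD2F1 mice were implanted ip with ascitic fluid holding ca. 1.7×10^6 LOX cells. Dosing was ip on days 1, 5 and 9, starting 24 h after implantation, by exact body weight, as a solution or suspension in saline plus Tween 80, freshly prepared daily. KE is the net log change in viable tumor cells from start to end of treatment. Bracketed KE assumes Poisson survival, with 60-day survivors tumor-free.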
# [4] = Change in tumor cell population in ip implanted LOX amelanotic melanoma in mice after administration of compound at 99 mg/kg; format: functional, Mus musculus; settings: route intraperitoneal; outline: as §3
# [5] = Change in tumor cell population in ip implanted LOX amelanotic melanoma in mice after administration of compound at 198 mg/kg; format: functional, Mus musculus; settings: route intraperitoneal; outline: as §3
# [6] = Change in tumor cell population in ip implanted LOX amelanotic melanoma in mice after administration of compound at 24.75 mg/kg; format: functional, Mus musculus; settings: route intraperitoneal; outline: as §3
# [7] = Percent increase in life span of dying mice tested in vivo at 24.75 mg/kg against ip implanted LOX amelanotic melanoma in mice (60-day survivors); format: functional; settings: Mus musculus, 1440 h, route intraperitoneal; outline: as §1
# [8] = Percent increase in life span of dying mice tested in vivo at 198 mg/kg against ip implanted LOX amelanotic melanoma in mice (60-day survivors); format: functional; settings: Mus musculus, 1440 h, route intraperitoneal; outline: as §1
# [9] = tested on: P388; test: Change in tumor cell population in ip implanted P388 Leukemia in mice after administration of compound at 24.8 mg/kg; format: functional, Mus musculus; settings: route intraperitoneal
# Outline: (§4)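 Female Portage-CD2F1 mice were inoculated ip with ascitic fluid holding ca. 5.2×10^6 P388 cells. Dosing was ip on days 1-5, starting 24 h after inoculation, by average body weight, as a solution or suspension in saline plus Tween 80. KE is the net log change in viable tumor cell population from start to end of the treatment period.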
# [10] = tested on: P388; test: Change in tumor cell population in ip implanted P388 Leukemia in mice after administration of compound at 49.5 mg/kg; format: functional, Mus musculus; settings: route intraperitoneal
# Outline: (§5)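 P388 leukemia: ascitic fluid with ca. 5.2×10^6 cells inoculated ip into Portage-CD₂F₁ female mice. Drug given ip on days 1-5, starting 24 h after inoculation, dosed by average body weight. Vehicle was saline plus Tween 80, as a solution or suspension. KE = net log change in viable tumor cells from start to end of treatment.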
# [11] = tested on: P388; test: Change in tumor cell population in ip implanted P388 Leukemia in mice after administration of compound at 99 mg/kg; format: functional, Mus musculus; settings: route intraperitoneal; outline: as §5
# [12] = tested on: P388; test: Percent increase in life span of dying mice tested in vivo at 24.8 mg/kg against ip implanted P388 Leukemia in mice; format: functional; settings: Mus musculus, route intraperitoneal
# Outline: (§6)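 Portage-CD2F1 female mice inoculated ip with ascitic fluid carrying ca. 5.2×10^6 P388 leukemia cells. Drug given ip daily on days 1-5, starting 24 h after inoculation, dosed by average body weight. %ILS is from the median day of death of dying mice versus controls.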
# [13] = tested on: P388; test: Percent increase in life span of dying mice tested in vivo at 49.5 mg/kg against ip implanted P388 Leukemia in mice; format: functional; settings: Mus musculus, route intraperitoneal; outline: as §6
# [14] = tested on: P388; test: Percent increase in life span of dying mice tested in vivo at 99 mg/kg against ip implanted P388 Leukemia in mice; format: functional; settings: Mus musculus, route intraperitoneal
# Outline: (§7)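 Portage-CD2F1 female mice were inoculated ip with ascitic fluid containing ca. 5.2×10^6 P388 leukemia cells. Drug was given ip daily on days 1-5, starting 24 h after inoculation, and dosed by average body weight. %ILS was calculated from the median day of death of dying mice versus controls.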
# [15] = tested on: P388; test: Change in tumor cell population in ip implanted P388 Leukemia in mice after administration of compound at 12.4 mg/kg; format: functional, Mus musculus; settings: route intraperitoneal; outline: as §4
# [16] = tested on: P388; test: Percent increase in life span of dying mice tested in vivo at 12.4 mg/kg against ip implanted P388 Leukemia in mice; format: functional; settings: Mus musculus, route intraperitoneal; outline: as §6
# [17] = Percent increase in life span of dying mice tested in vivo at 53 mg/kg against ip implanted LOX amelanotic melanoma in mice (60-day survivors); format: functional; settings: Mus musculus, 1440 h, route intraperitoneal; outline: as §1
# [18] = Change in tumor cell population in ip implanted LOX amelanotic melanoma in mice after administration of compound at 106 mg/kg; format: functional, Mus musculus; settings: route intraperitoneal; outline: as §3
# [19] = Change in tumor cell population in ip implanted LOX amelanotic melanoma in mice after administration of compound at 53 mg/kg; format: functional, Mus musculus; settings: route intraperitoneal; outline: as §3
# [20] = Change in tumor cell population in ip implanted LOX amelanotic melanoma in mice after administration of compound at 212 mg/kg; format: functional, Mus musculus; settings: route intraperitoneal; outline: as §3
# [21] = Percent increase in life span of dying mice tested in vivo at 106 mg/kg against ip implanted LOX amelanotic melanoma in mice (60-day survivors); format: functional; settings: Mus musculus, 1440 h, route intraperitoneal; outline: as §1
# [22] = Change in tumor cell population in ip implanted LOX amelanotic melanoma in mice after administration of compound at 26.5 mg/kg; format: functional, Mus musculus; settings: route intraperitoneal; outline: as §3
# [23] = Percent increase in life span of dying mice tested in vivo at 26.5 mg/kg against ip implanted LOX amelanotic melanoma in mice (60-day survivors); format: functional; settings: Mus musculus, 1440 h, route intraperitoneal; outline: as §1
# [24] = Percent increase in life span of dying mice tested in vivo at 212 mg/kg against ip implanted LOX amelanotic melanoma in mice (60-day survivors); format: functional; settings: Mus musculus, 1440 h, route intraperitoneal; outline: as §1
# [25] = Percent increase in life span of dying mice tested in vivo at 87 mg/kg against ip implanted LOX amelanotic melanoma in mice (60-day survivors); format: functional; settings: Mus musculus, 1440 h, route intraperitoneal; outline: as §2
# [26] = Change in tumor cell population in ip implanted LOX amelanotic melanoma in mice after administration of compound at 174 mg/kg; format: functional, Mus musculus; settings: route intraperitoneal; outline: as §3
# [27] = Change in tumor cell population in ip implanted LOX amelanotic melanoma in mice after administration of compound at 87 mg/kg; format: functional, Mus musculus; settings: route intraperitoneal; outline: as §3
# [28] = Percent increase in life span of dying mice tested in vivo at 43.5 mg/kg against ip implanted LOX amelanotic melanoma in mice (60-day survivors); format: functional; settings: Mus musculus, 1440 h, route intraperitoneal; outline: as §1
# [29] = Change in tumor cell population in ip implanted LOX amelanotic melanoma in mice after administration of compound at 21.75 mg/kg; format: functional, Mus musculus; settings: route intraperitoneal; outline: as §3
# [30] = Change in tumor cell population in ip implanted LOX amelanotic melanoma in mice after administration of compound at 43.5 mg/kg; format: functional, Mus musculus; settings: route intraperitoneal; outline: as §3
# [31] = Percent increase in life span of dying mice tested in vivo at 174 mg/kg against ip implanted LOX amelanotic melanoma in mice (60-day survivors); format: functional; settings: Mus musculus, 1440 h, route intraperitoneal; outline: as §1
# [32] = Percent increase in life span of dying mice tested in vivo at 21.75 mg/kg against ip implanted LOX amelanotic melanoma in mice (60-day survivors); format: functional; settings: Mus musculus, 1440 h, route intraperitoneal; outline: as §1
# [33] = tested on: P388; test: Change in tumor cell population in ip implanted P388 Leukemia in mice after administration of compound at 21.8 mg/kg; format: functional, Mus musculus; settings: route intraperitoneal; outline: as §4
# [34] = tested on: P388; test: Change in tumor cell population in ip implanted P388 Leukemia in mice after administration of compound at 43.5 mg/kg; format: functional, Mus musculus; settings: route intraperitoneal; outline: as §4
# [35] = tested on: P388; test: Change in tumor cell population in ip implanted P388 Leukemia in mice after administration of compound at 87 mg/kg; format: functional, Mus musculus; settings: route intraperitoneal; outline: as §5
# [36] = tested on: P388; test: Percent increase in life span of dying mice tested in vivo at 21.8 mg/kg against ip implanted P388 Leukemia in mice; format: functional; settings: Mus musculus, route intraperitoneal; outline: as §6
# [37] = tested on: P388; test: Percent increase in life span of dying mice tested in vivo at 43.5 mg/kg against ip implanted P388 Leukemia in mice; format: functional; settings: Mus musculus, route intraperitoneal; outline: as §6
# [38] = tested on: P388; test: Percent increase in life span of dying mice tested in vivo at 87 mg/kg against ip implanted P388 Leukemia in mice; format: functional; settings: Mus musculus, route intraperitoneal; outline: as §7
# [39] = tested on: P388; test: Change in tumor cell population in ip implanted P388 Leukemia in mice after administration of compound at 10.9 mg/kg; format: functional, Mus musculus; settings: route intraperitoneal; outline: as §4
# [40] = tested on: P388; test: Percent increase in life span of dying mice tested in vivo at 10.9 mg/kg against ip implanted P388 Leukemia in mice; format: functional; settings: Mus musculus, route intraperitoneal; outline: as §6
smiles,measurement,setting,value
CCC[S+]([O-])c1nc(COC(=O)NC)c(COC(=O)NC)n1C (stereo not given),ILS at 49.5 mg/kg,[1],15%
same,ILS at 99 mg/kg,[2],1%
same,KE,[3],1
same,KE,[4],1.6
same,KE,[5],0.8
same,KE,[6],1.7
same,ILS at 24.75 mg/kg,[7],-2%
same,ILS at 198 mg/kg,[8],21%
same,KE,[9],1
same,KE,[10],0.9
same,KE,[11],0.9
same,ILS at 24.8 mg/kg,[12],25%
same,ILS at 49.5 mg/kg,[13],27%
same,ILS at 99 mg/kg,[14],27%
same,KE,[15],1.4
same,ILS at 12.4 mg/kg,[16],10%
CNC(=O)OCc1nc(SC2CCCCO2)n(C)c1COC(=O)NC (stereo not given),ILS at 53 mg/kg,[17],15%
same,KE,[18],1
same,KE,[19],1
same,KE,[20],1.3
same,ILS at 106 mg/kg,[21],15%
same,KE,[22],1.2
same,ILS at 26.5 mg/kg,[23],11%
same,ILS at 212 mg/kg,[24],8%
CCSc1nc(COC(=O)NC)c(COC(=O)NC)n1C,ILS at 87 mg/kg,[25],85%
same,KE,[26],-2.5
same,KE,[27],-2.1
same,ILS at 43.5 mg/kg,[28],52%
same,KE,[29],-0.2
same,KE,[30],-0.5
same,ILS at 174 mg/kg,[31],95%
same,ILS at 21.75 mg/kg,[32],44%
same,KE,[33],-1.3
same,KE,[34],-1.9
same,KE,[35],-4.3
same,ILS at 21.8 mg/kg,[36],56%
same,ILS at 43.5 mg/kg,[37],64%
same,ILS at 87 mg/kg,[38],99%
same,KE,[39],-0.6
same,ILS at 10.9 mg/kg,[40],47%
